According to ChEMBL document CHEMBL1123145, “Synthesis of pyrrolizidine alkaloids indicine, intermedine, lycopsamine, and analogues and their N-oxides. Potential antitumor agents” (1985):

Key:
Type in all cases: functional, Mus musculus
[1] = system: P388; experiment: Survival rate of the animals determined for antitumor activity against P388 Lymphocytic Leukemia system at a dose of 192 mg/kg
[2] = system: P388; experiment: Survival rate of the animals determined for antitumor activity against P388 Lymphocytic Leukemia system at a dose of 48 mg/kg
[3] = system: P388; experiment: Survival rate of the animals determined for antitumor activity against P388 Lymphocytic Leukemia system at a dose of 24 mg/kg
[4] = system: P388; experiment: Weight difference observed in survivors treated for antitumor activity against P388 Lymphocytic Leukemia system at a dose of 192 mg/kg
[5] = system: P388; experiment: Weight difference observed in survivors treated for antitumor activity against P388 Lymphocytic Leukemia system at a dose of 24 mg/kg
[6] = system: P388; experiment: Survival rate of the animals determined for antitumor activity against P388 Lymphocytic Leukemia system at a dose of 96 mg/kg
[7] = system: P388; experiment: Weight difference observed in survivors treated for antitumor activity against P388 Lymphocytic Leukemia system at a dose of 96 mg/kg
[8] = system: P388; experiment: Weight difference observed in survivors treated for antitumor activity against P388 Lymphocytic Leukemia system at a dose of 48 mg/kg
[9] = system: P388; experiment: Number of Survivors determined for antitumor activity against P388 Lymphocytic Leukemia system on day 5 at a dose of 192 mg/kg (6 out of 6)
[10] = system: P388; experiment: Number of Survivors determined for antitumor activity against P388 Lymphocytic Leukemia system on day 5 at a dose of 24 mg/kg (6 out of 6)
[11] = system: P388; experiment: Number of Survivors determined for antitumor activity against P388 Lymphocytic Leukemia system on day 5 at a dose of 96 mg/kg(6 out of 6)
[12] = system: P388; experiment: Number of Survivors determined for antitumor activity against P388 Lymphocytic Leukemia system on day 5 at a dose of 48 mg/kg (6 out of 6)
[13] = system: P388; experiment: Survival rate of the animals determined for antitumor activity against P388 Lymphocytic Leukemia system at a dose of 800 mg/kg (Group III)
Outline: (§1)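 P388 lymphocytic leukemia screen run in separate test groups (I–IV). Each group includes its own indicine N-oxide internal control, listed as the group's first entry. Survival and survivor weight change are read against that control. Material was limited, so some analogues were screened up to about 200 mg/kg maximum.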

[14] = system: P388; experiment: Weight difference observed in survivors treated for antitumor activity against P388 Lymphocytic Leukemia system at a dose of 200 mg/kg (Group II); outline: as §1
[15] = system: P388; experiment: Weight difference observed in survivors treated for antitumor activity against P388 Lymphocytic Leukemia system at a dose of 800 mg/kg (Group IV)
[16] = system: P388; experiment: Number of Survivors determined for antitumor activity against P388 Lymphocytic Leukemia system on day 5 at a dose of 200 mg/kg (Group IV)(6 out of 6)
[17] = system: P388; experiment: Weight difference observed in survivors treated for antitumor activity against P388 Lymphocytic Leukemia system at a dose of 200 mg/kg (Group I); outline: as §1
[18] = system: P388; experiment: Weight difference observed in survivors treated for antitumor activity against P388 Lymphocytic Leukemia system at a dose of 1600 mg/kg (Group I); outline: as §1
[19] = system: P388; experiment: Survival rate of the animals determined for antitumor activity against P388 Lymphocytic Leukemia system at a dose of 200 mg/kg (Group II); outline: as §1
[20] = system: P388; experiment: Number of Survivors determined for antitumor activity against P388 Lymphocytic Leukemia system on day 5 at a dose of 400 mg/kg (Group I)(6 out of 6)
[21] = system: P388; experiment: Weight difference observed in survivors treated for antitumor activity against P388 Lymphocytic Leukemia system at a dose of 400 mg/kg (Group III); outline: as §1
[22] = system: P388; experiment: Weight difference observed in survivors treated for antitumor activity against P388 Lymphocytic Leukemia system at a dose of 400 mg/kg (Group IV); outline: as §1
[23] = system: P388; experiment: Survival rate of the animals determined for antitumor activity against P388 Lymphocytic Leukemia system at a dose of 200 mg/kg (Group III); outline: as §1
[24] = system: P388; experiment: Number of Survivors determined for antitumor activity against P388 Lymphocytic Leukemia system on day 5 at a dose of 800 mg/kg (Group I)(6 out of 6)
[25] = system: P388; experiment: Survival rate of the animals determined for antitumor activity against P388 Lymphocytic Leukemia system at a dose of 1600 mg/kg (Group II)
[26] = system: P388; experiment: Survival rate of the animals determined for antitumor activity against P388 Lymphocytic Leukemia system at a dose of 400 mg/kg (Group II); outline: as §1
[27] = system: P388; experiment: Number of Survivors determined for antitumor activity against P388 Lymphocytic Leukemia system on day 5 at a dose of 200 mg/kg (Group III)(6 out of 6)
[28] = system: P388; experiment: Survival rate of the animals determined for antitumor activity against P388 Lymphocytic Leukemia system at a dose of 200 mg/kg (Group IV); outline: as §1
[29] = system: P388; experiment: Weight difference observed in survivors treated for antitumor activity against P388 Lymphocytic Leukemia system at a dose of 1600 mg/kg (Group II); outline: as §1
[30] = system: P388; experiment: Survival rate of the animals determined for antitumor activity against P388 Lymphocytic Leukemia system at a dose of 400 mg/kg (Group III); outline: as §1
[31] = system: P388; experiment: Number of Survivors determined for antitumor activity against P388 Lymphocytic Leukemia system on day 5 at a dose of 800 mg/kg (Group II)(6 out of 6)
[32] = system: P388; experiment: Number of Survivors determined for antitumor activity against P388 Lymphocytic Leukemia system on day 5 at a dose of 400 mg/kg (Group IV)(6 out of 6)
[33] = system: P388; experiment: Survival rate of the animals determined for antitumor activity against P388 Lymphocytic Leukemia system at a dose of 200 mg/kg (Group I)
[34] = system: P388; experiment: Survival rate of the animals determined for antitumor activity against P388 Lymphocytic Leukemia system at a dose of 400 mg/kg (Group IV); outline: as §1
[35] = system: P388; experiment: Number of Survivors determined for antitumor activity against P388 Lymphocytic Leukemia system on day 5 at a dose of 1600 mg/kg (Group IV)(5 out of 6)
[36] = system: P388; experiment: Weight difference observed in survivors treated for antitumor activity against P388 Lymphocytic Leukemia system at a dose of 400 mg/kg (Group II); outline: as §1
[37] = system: P388; experiment: Weight difference observed in survivors treated for antitumor activity against P388 Lymphocytic Leukemia system at a dose of 1600 mg/kg (Group III); outline: as §1
[38] = system: P388; experiment: Weight difference observed in survivors treated for antitumor activity against P388 Lymphocytic Leukemia system at a dose of 200 mg/kg (Group IV); outline: as §1
[39] = system: P388; experiment: Weight difference observed in survivors treated for antitumor activity against P388 Lymphocytic Leukemia system at a dose of 1600 mg/kg (Group IV); outline: as §1
[40] = system: P388; experiment: Weight difference observed in survivors treated for antitumor activity against P388 Lymphocytic Leukemia system at a dose of 400 mg/kg (Group I); outline: as §1
[41] = system: P388; experiment: Survival rate of the animals determined for antitumor activity against P388 Lymphocytic Leukemia system at a dose of 800 mg/kg (Group IV); outline: as §1
[42] = system: P388; experiment: Survival rate of the animals determined for antitumor activity against P388 Lymphocytic Leukemia system at a dose of 800 mg/kg (Group I); outline: as §1
[43] = system: P388; experiment: Survival rate of the animals determined for antitumor activity against P388 Lymphocytic Leukemia system at a dose of 800 mg/kg (Group II); outline: as §1
[44] = system: P388; experiment: Number of Survivors determined for antitumor activity against P388 Lymphocytic Leukemia system on day 5 at a dose of 400 mg/kg (Group III)(6 out of 6)
[45] = system: P388; experiment: Number of Survivors determined for antitumor activity against P388 Lymphocytic Leukemia system on day 5 at a dose of 200 mg/kg (Group I)(6 out of 6)
[46] = system: P388; experiment: Weight difference observed in survivors treated for antitumor activity against P388 Lymphocytic Leukemia system at a dose of 200 mg/kg (Group III); outline: as §1
[47] = system: P388; experiment: Weight difference observed in survivors treated for antitumor activity against P388 Lymphocytic Leukemia system at a dose of 800 mg/kg (Group III)
[48] = system: P388; experiment: Weight difference observed in survivors treated for antitumor activity against P388 Lymphocytic Leukemia system at a dose of 800 mg/kg (Group II)
[49] = system: P388; experiment: Number of Survivors determined for antitumor activity against P388 Lymphocytic Leukemia system on day 5 at a dose of 400 mg/kg (Group II)(6 out of 6)
[50] = system: P388; experiment: Survival rate of the animals determined for antitumor activity against P388 Lymphocytic Leukemia system at a dose of 1600 mg/kg (Group I)
[51] = system: P388; experiment: Number of Survivors determined for antitumor activity against P388 Lymphocytic Leukemia system on day 5 at a dose of 1600 mg/kg (Group II)(6 out of 6)
[52] = system: P388; experiment: Number of Survivors determined for antitumor activity against P388 Lymphocytic Leukemia system on day 5 at a dose of 800 mg/kg (Group IV)(6 out of 6)
[53] = system: P388; experiment: Number of Survivors determined for antitumor activity against P388 Lymphocytic Leukemia system on day 5 at a dose of 200 mg/kg (Group II)(6 out of 6)
[54] = system: P388; experiment: Number of Survivors determined for antitumor activity against P388 Lymphocytic Leukemia system on day 5 at a dose of 800 mg/kg (Group III)(6 out of 6)
[55] = system: P388; experiment: Number of Survivors determined for antitumor activity against P388 Lymphocytic Leukemia system on day 5 at a dose of 1600 mg/kg (Group I) (6 out of 6)
[56] = system: P388; experiment: Weight difference observed in survivors treated for antitumor activity against P388 Lymphocytic Leukemia system at a dose of 800 mg/kg (Group I)
[57] = system: P388; experiment: Survival rate of the animals determined for antitumor activity against P388 Lymphocytic Leukemia system at a dose of 400 mg/kg (Group I); outline: as §1
[58] = system: P388; experiment: Number of Survivors determined for antitumor activity against P388 Lymphocytic Leukemia system on day 5 at a dose of 1600 mg/kg (Group III)(5 out of 6)

Q: CC(C)C(O)(C(=O)OCC1=CC[N+]2([O-])CC[C@@H](O)C12)C(C)O (stereo in doubt; form 3) was tested. Which T/C [1] did it give?
A: 109%

Q: What about the T/C [2] of the same compound?
A: 105%

Q: And the T/C [3]?
A: 100%

Q: What about the T-C [4] of the same compound?
A: -1.1

Q: And the T-C [5]?
A: -0.1

Q: What about the T/C [6] of the same compound?
A: 107%

Q: And the T-C [7]?
A: -0.1

Q: And the T-C [8]?
A: -0.4

Q: And the Survivors [9]?
A: 6

Q: What about the Survivors [10] of the same compound?
A: 6

Q: What about the Survivors [11] of the same compound?
A: 6

Q: And the Survivors [12]?
A: 6

Q: CC(C)[C@](O)(C(=O)OCC1=CC[N+]2([O-])CC[C@@H](O)[C@@H]12)[C@H](C)O (stereo partly drawn) [INDICINE N-OXIDE] was tested. Which T/C [13] did it give?
A: 200%

Q: What about the T-C [14] of the same compound?
A: -0.5

Q: What about the T-C [15] of the same compound?
A: -2.6

Q: What about the Survivors [16] of the same compound?
A: 6

Q: What about the T-C [17] of the same compound?
A: -1.6

Q: And the T-C [18]?
A: -2.2

Q: And the T/C [19]?
A: 120%

Q: And the Survivors [20]?
A: 6

Q: What about the T-C [21] of the same compound?
A: -4.3

Q: What about the T-C [22] of the same compound?
A: -1.7

Q: What about the T/C [23] of the same compound?
A: 170%

Q: What about the Survivors [24] of the same compound?
A: 6

Q: What about the T/C [25] of the same compound?
A: 117%

Q: What about the T/C [26] of the same compound?
A: 145%

Q: What about the Survivors [27] of the same compound?
A: 6

Q: And the T/C [28]?
A: 140%

Q: And the T-C [29]?
A: -3.7

Q: What about the T/C [30] of the same compound?
A: 191%

Q: What about the Survivors [31] of the same compound?
A: 6

Q: What about the Survivors [32] of the same compound?
A: 6

Q: And the T/C [33]?
A: 133%

Q: What about the T/C [34] of the same compound?
A: 146%

Q: What about the Survivors [35] of the same compound?
A: 5

Q: And the T-C [36]?
A: -1.9

Q: And the T-C [37]?
A: -5.8

Q: What about the T-C [38] of the same compound?
A: -0.7

Q: And the T-C [39]?
A: -2.9

Q: And the T-C [40]?
A: -1.6

Q: And the T/C [41]?
A: 112%

Q: What about the T/C [42] of the same compound?
A: 160%

Q: What about the T/C [43] of the same compound?
A: 200%

Q: And the Survivors [44]?
A: 6

Q: And the Survivors [45]?
A: 6

Q: What about the T-C [46] of the same compound?
A: -2.9

Q: And the T-C [47]?
A: -4.7

Q: What about the T-C [48] of the same compound?
A: -3.3

Q: What about the Survivors [49] of the same compound?
A: 6

Q: What about the T/C [50] of the same compound?
A: 142%

Q: What about the Survivors [51] of the same compound?
A: 6

Q: What about the Survivors [52] of the same compound?
A: 6

Q: And the Survivors [53]?
A: 6

Q: And the Survivors [54]?
A: 6

Q: What about the Survivors [55] of the same compound?
A: 6

Q: And the T-C [56]?
A: -3.2

Q: What about the T/C [57] of the same compound?
A: 151%

Q: What about the Survivors [58] of the same compound?
A: 5
